The results in this text go back to ChEMBL document CHEMBL2146466, “Evaluation of dimerization-inhibitory activities of cyclic peptides containing a β-hairpin loop sequence of the EGF receptor” (2012).

Activity calls are given as the source filed them. The calls are words filed in the database; no cut-off is given here. Where a SMILES comes first, the peptide text is derived from it.

Sequence of Epidermal growth factor receptor (Homo sapiens) (P00533 whole entry): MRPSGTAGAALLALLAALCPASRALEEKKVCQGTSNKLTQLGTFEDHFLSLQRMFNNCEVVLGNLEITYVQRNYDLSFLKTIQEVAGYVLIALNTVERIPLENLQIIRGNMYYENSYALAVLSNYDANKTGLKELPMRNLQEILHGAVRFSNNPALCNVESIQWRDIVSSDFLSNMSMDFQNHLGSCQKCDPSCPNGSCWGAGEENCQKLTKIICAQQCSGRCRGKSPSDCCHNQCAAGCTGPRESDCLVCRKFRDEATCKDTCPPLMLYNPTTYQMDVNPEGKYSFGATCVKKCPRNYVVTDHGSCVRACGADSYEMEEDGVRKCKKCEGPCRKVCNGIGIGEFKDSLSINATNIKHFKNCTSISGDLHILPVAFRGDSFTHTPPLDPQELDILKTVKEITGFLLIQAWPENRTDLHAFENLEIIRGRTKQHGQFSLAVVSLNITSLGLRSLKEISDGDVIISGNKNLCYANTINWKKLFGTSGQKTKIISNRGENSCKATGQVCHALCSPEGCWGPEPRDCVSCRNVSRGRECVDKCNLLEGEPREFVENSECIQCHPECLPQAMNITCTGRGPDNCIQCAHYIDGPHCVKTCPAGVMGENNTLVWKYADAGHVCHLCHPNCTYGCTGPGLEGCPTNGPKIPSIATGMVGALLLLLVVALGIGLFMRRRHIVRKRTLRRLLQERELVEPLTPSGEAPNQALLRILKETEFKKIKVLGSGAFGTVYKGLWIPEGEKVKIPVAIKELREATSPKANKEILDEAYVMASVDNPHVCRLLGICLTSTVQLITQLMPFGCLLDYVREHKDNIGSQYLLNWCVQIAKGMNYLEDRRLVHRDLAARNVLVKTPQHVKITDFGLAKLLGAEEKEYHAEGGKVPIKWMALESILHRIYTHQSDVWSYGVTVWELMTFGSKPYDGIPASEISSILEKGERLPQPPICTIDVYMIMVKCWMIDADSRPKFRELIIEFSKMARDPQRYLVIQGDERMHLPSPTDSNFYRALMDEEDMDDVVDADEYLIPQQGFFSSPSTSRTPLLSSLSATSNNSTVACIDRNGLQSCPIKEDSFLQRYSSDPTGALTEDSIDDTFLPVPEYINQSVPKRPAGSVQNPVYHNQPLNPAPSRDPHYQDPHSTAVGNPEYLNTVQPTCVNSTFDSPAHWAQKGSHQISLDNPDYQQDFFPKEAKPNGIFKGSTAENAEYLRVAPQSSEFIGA

The first assay has as its target Epidermal growth factor receptor (Homo sapiens) (UniProt P00533). Put plainly: Inhibition of human recombinant EGF receptor dimerization expressed in A431 cells at 10 uM after 10 mins by immunoblotting analysis relative to control. Type of assay: cell-based. The conditions noted are these: A-431. In a few lines:
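Confluent A431 cells were solubilized in 20 mM HEPES pH 7.4 with 1% Triton X-100, 10% glycerol, 1 mM EGTA and 1 mM PMSF, and the extract was spun at 250,000×g. Supernatant at 2 µg/µL protein was pre-treated 60 min with 10 µM peptide, then given 0.21 µM human EGF for 10 min. Cross-linking was with 1 mM BS³ for 10 min, quenched with glycine. Dimer and monomer were resolved by SDS-PAGE and anti-EGFR immunoblot, with ECL quantification. Dimer without peptide was set to 1.0; mean ± SD of at least three experiments in duplicate.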
As for `CSCC[C@@H]1NC(=O)[C@H](CCC(N)=O)NC(=O)[C@H](Cc2ccc(O)cc2)NC(=O)[C@H]([C@@H](C)O)NC(=O)[C@H]([C@@H](C)O)NC(=O)[C@@H]2CCCN2C(=O)[C@H](CC(N)=O)NC(=O)[C@H](C)NC(=O)[C@@H](N)CSSC[C@@H](C(=O)O)NC1=O` (HELM PEPTIDE1{C.A.N.P.T.T.Y.Q.M.C}$PEPTIDE1,PEPTIDE1,1:R3-10:R3$$$V2.0), the inhibition result is “inactive”. As to `CSCC[C@@H]1NC(=O)[C@H](CCC(N)=O)NC(=O)[C@H](Cc2ccc(O)cc2)NC(=O)[C@H]([C@@H](C)O)NC(=O)[C@H]([C@@H](C)O)NC(=O)[C@@H]2CCCN2C(=O)[C@H](CC(N)=O)NC(=O)[C@H](Cc2ccc(O)cc2)NC(=O)[C@H](CC(C)C)NC(=O)[C@H](CCSC)NC(=O)[C@H](CC(C)C)NC(=O)[C@@H](N)CSSC[C@@H](C(=O)O)NC(=O)[C@H](CCC(=O)O)NC(=O)[C@@H]2CCCN2C(=O)[C@H](C(C)C)NC(=O)[C@H](CC(=O)O)NC1=O` (HELM PEPTIDE1{C.L.M.L.Y.N.P.T.T.Y.Q.M.D.V.P.E.C}$PEPTIDE1,PEPTIDE1,1:R3-17:R3$$$V2.0), the inhibition entry is “Active”. `CSCC[C@@H]1NC(=O)[C@H](CCC(N)=O)NC(=O)[C@H](Cc2ccc(O)cc2)NC(=O)[C@H]([C@@H](C)O)NC(=O)[C@H]([C@@H](C)O)NC(=O)[C@@H]2CCCN2C(=O)[C@H](CC(N)=O)NC(=O)[C@H](Cc2ccc(O)cc2)NC(=O)[C@H](CC(C)C)NC(=O)[C@H](CCSC)NC(=O)[C@@H](N)CSSC[C@@H](C(=O)O)NC(=O)[C@H](C(C)C)NC(=O)[C@H](CC(=O)O)NC1=O` (HELM PEPTIDE1{C.M.L.Y.N.P.T.T.Y.Q.M.D.V.C}$PEPTIDE1,PEPTIDE1,1:R3-14:R3$$$V2.0): the inhibition entry was “Active”. Consider `CSCC[C@@H]1NC(=O)[C@H](CCC(N)=O)NC(=O)[C@H](Cc2ccc(O)cc2)NC(=O)[C@H]([C@@H](C)O)NC(=O)[C@H]([C@@H](C)O)NC(=O)[C@@H]2CCCN2C(=O)[C@H](CC(N)=O)NC(=O)[C@H](Cc2ccc(O)cc2)NC(=O)[C@H](CC(C)C)NC(=O)[C@H](CCSC)NC(=O)[C@H](CC(C)C)NC(=O)[C@@H]2CCCN2C(=O)[C@@H]2CCCN2C(=O)[C@@H](N)CSSC[C@@H](C(=O)O)NC(=O)CNC(=O)[C@H](CCC(=O)O)NC(=O)[C@@H]2CCCN2C(=O)[C@H](C(C)C)NC(=O)[C@H](CC(=O)O)NC1=O` (HELM PEPTIDE1{C.P.P.L.M.L.Y.N.P.T.T.Y.Q.M.D.V.P.E.G.C}$PEPTIDE1,PEPTIDE1,1:R3-20:R3$$$V2.0), for which the inhibition entry is “Active”. Turning to `C[C@@H](O)[C@@H]1NC(=O)[C@H]([C@@H](C)O)NC(=O)[C@@H]2CCCN2C(=O)[C@H](CC(N)=O)NC(=O)[C@H](Cc2ccc(O)cc2)NC(=O)[C@@H](N)CSSC[C@@H](C(=O)N[C@@H](CC(=O)O)C(=O)O)NC(=O)[C@H](CCC(N)=O)NC(=O)[C@H](Cc2ccc(O)cc2)NC1=O` (HELM PEPTIDE1{C.Y.N.P.T.T.Y.Q.C.D}$PEPTIDE1,PEPTIDE1,1:R3-9:R3$$$V2.0), the inhibition result was “inactive”.

Regarding `CSCC[C@@H]1NC(=O)[C@H](CCC(N)=O)NC(=O)[C@H](Cc2ccc(O)cc2)NC(=O)[C@H]([C@@H](C)O)NC(=O)[C@H]([C@@H](C)O)NC(=O)[C@@H]2CCCN2C(=O)[C@H](CC(N)=O)NC(=O)[C@H](Cc2ccc(O)cc2)NC(=O)[C@@H](N)CSSC[C@@H](C(=O)N[C@H](C(=O)N[C@@H](CC(N)=O)C(=O)N2CCC[C@H]2C(=O)N[C@@H](CCC(=O)O)C(=O)O)C(C)C)NC1=O` (HELM PEPTIDE1{C.Y.N.P.T.T.Y.Q.M.C.V.N.P.E}$PEPTIDE1,PEPTIDE1,1:R3-10:R3$$$V2.0), the inhibition entry is “inactive”. In the case of `CSCC[C@@H]1NC(=O)[C@H](CCC(N)=O)NC(=O)[C@H](Cc2ccc(O)cc2)NC(=O)[C@H]([C@@H](C)O)NC(=O)[C@H]([C@@H](C)O)NC(=O)[C@@H]2CCCN2C(=O)[C@H](CC(N)=O)NC(=O)[C@H](Cc2ccc(O)cc2)NC(=O)[C@@H](N)CSSC[C@@H](C(=O)N[C@H](C(=O)N[C@@H](CC(N)=O)C(=O)O)C(C)C)NC1=O` (HELM PEPTIDE1{C.Y.N.P.T.T.Y.Q.M.C.V.N}$PEPTIDE1,PEPTIDE1,1:R3-10:R3$$$V2.0), the inhibition result was “inactive”. As for `CSCC[C@@H]1NC(=O)[C@H](CCC(N)=O)NC(=O)[C@H](Cc2ccc(O)cc2)NC(=O)[C@H]([C@@H](C)O)NC(=O)[C@H]([C@@H](C)O)NC(=O)[C@@H]2CCCN2C(=O)[C@H](CC(N)=O)NC(=O)[C@H](Cc2ccc(O)cc2)NC(=O)[C@@H](N)CSSC[C@@H](C(=O)N[C@H](C(=O)O)C(C)C)NC1=O` (HELM PEPTIDE1{C.Y.N.P.T.T.Y.Q.M.C.V}$PEPTIDE1,PEPTIDE1,1:R3-10:R3$$$V2.0), the inhibition entry was “inactive”. On to `CC(C)C[C@H](N)C(=O)N[C@H]1CSSC[C@@H](C(=O)N[C@@H](CC(=O)O)C(=O)O)NC(=O)[C@H](CCC(N)=O)NC(=O)[C@H](Cc2ccc(O)cc2)NC(=O)[C@H]([C@@H](C)O)NC(=O)[C@H]([C@@H](C)O)NC(=O)[C@@H]2CCCN2C(=O)[C@H](CC(N)=O)NC1=O` (HELM PEPTIDE1{L.C.N.P.T.T.Y.Q.C.D}$PEPTIDE1,PEPTIDE1,2:R3-9:R3$$$V2.0), for which the inhibition result is “inactive”. Still for that read-out and setting: the value for `CSCC[C@@H]1NC(=O)[C@H](CCC(N)=O)NC(=O)[C@H](Cc2ccc(O)cc2)NC(=O)[C@H]([C@@H](C)O)NC(=O)[C@H]([C@@H](C)O)NC(=O)[C@@H]2CCCN2C(=O)[C@H](CC(N)=O)NC(=O)[C@H](Cc2ccc(O)cc2)NC(=O)[C@@H](NC(=O)[C@H](CCSC)NC(=O)[C@@H](N)CC(C)C)CSSC[C@@H](C(=O)O)NC1=O` (HELM PEPTIDE1{L.M.C.Y.N.P.T.T.Y.Q.M.C}$PEPTIDE1,PEPTIDE1,3:R3-12:R3$$$V2.0) was “Active”. In the case of `CSCC[C@@H]1NC(=O)[C@H](CCC(N)=O)NC(=O)[C@H](Cc2ccc(O)cc2)NC(=O)[C@H]([C@@H](C)O)NC(=O)[C@H]([C@@H](C)O)NC(=O)[C@@H]2CCCN2C(=O)[C@H](CC(N)=O)NC(=O)[C@H](Cc2ccc(O)cc2)NC(=O)[C@@H](NC(=O)[C@H](CCSC)NC(=O)[C@H](CC(C)C)NC(=O)[C@@H]2CCCN2)CSSC[C@@H](C(=O)O)NC1=O` (HELM PEPTIDE1{P.L.M.C.Y.N.P.T.T.Y.Q.M.C}$PEPTIDE1,PEPTIDE1,4:R3-13:R3$$$V2.0), the inhibition entry is “Active”.

The target is the same in the next assay. In words: Human recombinant EGF receptor dimer amount expressed in A431 cells at 10 uM after 10 mins by immunoblotting analysis relative to control. The conditions noted are these: A-431.
Regarding `CSCC[C@@H]1NC(=O)[C@H](CCC(N)=O)NC(=O)[C@H](Cc2ccc(O)cc2)NC(=O)[C@@H]2CSSC[C@H](NC(=O)[C@H](Cc3ccc(O)cc3)NC(=O)[C@@H](N)CSSC[C@@H](C(=O)O)NC1=O)C(=O)N1CCC[C@H]1C(=O)N[C@@H]([C@@H](C)O)C(=O)N2` (HELM PEPTIDE1{C.Y.C.P.T.C.Y.Q.M.C}$PEPTIDE1,PEPTIDE1,1:R3-10:R3|PEPTIDE1,PEPTIDE1,3:R3-6:R3$$$V2.0), the residual activity was determined as 83%. In the case of `CSCC[C@@H]1NC(=O)[C@H](CCC(N)=O)NC(=O)[C@H](Cc2ccc(O)cc2)NC(=O)[C@H]([C@@H](C)O)NC(=O)[C@H]([C@@H](C)O)NC(=O)[C@@H]2CCCN2C(=O)[C@H](CC(N)=O)NC(=O)[C@H](Cc2ccc(O)cc2)NC(=O)[C@@H](NC(=O)[C@@H](N)CCSC)CSSC[C@@H](C(=O)O)NC1=O` (HELM PEPTIDE1{M.C.Y.N.P.T.T.Y.Q.M.C}$PEPTIDE1,PEPTIDE1,2:R3-11:R3$$$V2.0), the residual activity was found to be 64%.

The test system of a further assay is A-431. In words: Antiproliferative activity against human A431 cells at 10 uM after 3 days by WST-8 assay. Type of assay: functional. The conditions noted are these: A-431, 72 h. In outline:
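A431 cells in DMEM with 10% FBS were seeded at 5×10^3 cells/well and grown 24 h at 37 °C, 5% CO₂. Peptide at 10 µM, or distilled water as the 100% growth control, was added and cells were re-incubated 24 h for three consecutive days. WST-8 was then added for 90 min and absorbance read at 450 nm (reference 655 nm). Six replicate wells, three independent repeats; mean ± SD.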
For H-LVYNKLTFQLEPNPHTK-OH, the cell proliferation (% of vehicle) at 10 µM was 95%.

The next assay addresses Epidermal growth factor receptor (Homo sapiens) (UniProt P00533). In words: Inhibition of human recombinant EGF receptor dimerization expressed in A431 cells at 10 uM after 10 mins by immunoblotting analysis relative to CYNPTTYQMC
The class given is cell-based. The conditions noted are these: A-431.
On to `CSCC[C@@H]1NC(=O)[C@H](CCC(N)=O)NC(=O)[C@H](Cc2ccc(O)cc2)NC(=O)[C@@H]2CSSC[C@H](NC(=O)[C@H](Cc3ccc(O)cc3)NC(=O)[C@@H](N)CSSC[C@@H](C(=O)O)NC1=O)C(=O)N1CCC[C@H]1C(=O)N[C@@H]([C@@H](C)O)C(=O)N2` (HELM PEPTIDE1{C.Y.C.P.T.C.Y.Q.M.C}$PEPTIDE1,PEPTIDE1,1:R3-10:R3|PEPTIDE1,PEPTIDE1,3:R3-6:R3$$$V2.0), for which the inhibition came to 65%.
